Article PMC10432377 (Journal of Applied Glycoscience, 2023)

Experiments:
Assay type in all cases: biochemical, Lacticaseibacillus casei
Conditions in all cases: 80 mM sodium acetate pH 4.0, 37 °C
LBCZ_0230 [1] = assay: D-galactose release, L-arabinose/D-galactose assay kit
How it was run: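 Recombinant C-terminally His6-tagged enzyme was expressed in E. coli BL21(DE3) and Ni²⁺-affinity purified. Lacto-N-biose I or galacto-N-biose at 0.1-2 mM was reacted with enzyme at 37 °C for 10 min. Reactions were stopped at 80 °C for 3 min and D-galactose was quantified. Km came from Michaelis-Menten nonlinear regression, as mean ± SD of three independent experiments.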

LBCZ_0230 [2] = assay: o-nitrophenol release, A400
How it was run: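 The enzyme was C-terminally His6-tagged, expressed in E. coli BL21(DE3) and purified on Ni²⁺ affinity. Protein was quantified by amino acid analysis. o-Nitrophenyl β-D-galactopyranoside at 0.05-1 mM was incubated with enzyme at 37 °C for 10 min and stopped with 1 M Na₂CO₃. Released o-nitrophenol was read at A400. Km was fitted by nonlinear Michaelis-Menten regression from three independent experiments (mean ± SD).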

LBCZ_0230 [3] = assay: p-nitrophenol release, A400
How it was run: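 Purified recombinant His6-tagged enzyme (E. coli BL21(DE3), Ni²⁺ column) was assayed on p-nitrophenyl β-D-galactopyranoside over 0.0125-0.5 mM. Incubation ran at 37 °C for 10 min and was quenched with 1 M Na₂CO₃. p-Nitrophenol was measured at A400. Km was obtained by nonlinear Michaelis-Menten fitting, as mean ± SD of three independent experiments.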

SMILES	Km (LBCZ_0230 [1])	also measured
CC(=O)N[C@H]1C(O)O[C@H](CO)[C@H](O)[C@@H]1O[C@@H]1O[C@H](CO)[C@H](O)[C@H](O)[C@H]1O (stereo partly shown) [GNB]	707 ± 18 µM	
CC(=O)N[C@H]1C(O)O[C@H](CO)[C@@H](O)[C@@H]1O[C@@H]1O[C@H](CO)[C@H](O)[C@H](O)[C@H]1O (stereo partly shown) [LNB]	238 ± 5 µM	
O=[N+]([O-])c1ccccc1O[C@@H]1O[C@H](CO)[C@H](O)[C@H](O)[C@H]1O [oNPGal]		Km (LBCZ_0230 [2]): 50.1 ± 2.3 µM
O=[N+]([O-])c1ccc(O[C@@H]2O[C@H](CO)[C@H](O)[C@H](O)[C@H]2O)cc1 [pNPGal]		Km (LBCZ_0230 [3]): 20.9 ± 1.3 µM
